From ChEMBL document CHEMBL4138284, “Biomimetic Stereoselective Sulfa-Michael Addition Leads to Platensimycin and Platencin Sulfur Analogues against Methicillin-Resistant Staphylococcus aureus” (J Nat Prod, 2018)
Values after ≈ are worked out from the molar mass of the structure shown.

Columns and labels:
Format in all cases: functional
Staphylococcus aureus [1] = test: Antibacterial activity against methicillin-resistant Staphylococcus aureus isolate 11 incubated overnight by agar dilution method
Method in brief: (§1)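 MIC by agar dilution. Strains were grown overnight in LB broth and diluted, then about 10^4 CFU (2 μL spots) were spotted onto LB agar plates containing test compound at 0.5 to 8 μg mL−1 agar. Plates were incubated overnight at 37 °C and inspected for growth. Clinical MSSA and MRSA isolates came from local hospitals.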

Staphylococcus aureus [2] = test: Antibacterial activity against Staphylococcus aureus ATCC 29213 incubated overnight by agar dilution method; method in brief: as §1
Staphylococcus aureus [3] = test: Antibacterial activity against methicillin-sensitive Staphylococcus aureus isolate 1 incubated overnight by agar dilution method; method in brief: as §1
Staphylococcus aureus [4] = test: Antibacterial activity against methicillin-sensitive Staphylococcus aureus isolate 2 incubated overnight by agar dilution method; method in brief: as §1
Staphylococcus aureus [5] = test: Antibacterial activity against methicillin-sensitive Staphylococcus aureus isolate 3 incubated overnight by agar dilution method; method in brief: as §1
Staphylococcus aureus [6] = test: Antibacterial activity against methicillin-sensitive Staphylococcus aureus isolate 4 incubated overnight by agar dilution method; method in brief: as §1
Staphylococcus aureus [7] = test: Antibacterial activity against methicillin-resistant Staphylococcus aureus isolate 5 incubated overnight by agar dilution method; method in brief: as §1
Staphylococcus aureus [8] = test: Antibacterial activity against methicillin-resistant Staphylococcus aureus isolate 6 incubated overnight by agar dilution method; method in brief: as §1
Staphylococcus aureus [9] = test: Antibacterial activity against methicillin-resistant Staphylococcus aureus isolate 7 incubated overnight by agar dilution method; method in brief: as §1
Staphylococcus aureus [10] = test: Antibacterial activity against methicillin-resistant Staphylococcus aureus isolate 8 incubated overnight by agar dilution method; method in brief: as §1
Staphylococcus aureus [11] = test: Antibacterial activity against methicillin-resistant Staphylococcus aureus isolate 9 incubated overnight by agar dilution method; method in brief: as §1
Staphylococcus aureus [12] = test: Antibacterial activity against methicillin-resistant Staphylococcus aureus isolate 10 incubated overnight by agar dilution method; method in brief: as §1

| SMILES | MIC (Staphylococcus aureus [1]) [µg/mL] | MIC (Staphylococcus aureus [2]) [µg/mL] | MIC (Staphylococcus aureus [3]) [µg/mL] | MIC (Staphylococcus aureus [4]) [µg/mL] | MIC (Staphylococcus aureus [5]) [µg/mL] | MIC (Staphylococcus aureus [6]) [µg/mL] | MIC (Staphylococcus aureus [7]) [µg/mL] | MIC (Staphylococcus aureus [8]) [µg/mL] | MIC (Staphylococcus aureus [9]) [µg/mL] | MIC (Staphylococcus aureus [10]) [µg/mL] | MIC (Staphylococcus aureus [11]) [µg/mL] | MIC (Staphylococcus aureus [12]) [µg/mL] |
| --- | --- | --- | --- | --- | --- | --- | --- | --- | --- | --- | --- | --- |
| C[C@]12C[C@@]34C=CC(=O)[C@@](C)(CCC(=O)Nc5c(O)ccc(C(=O)O)c5O)[C@@H]3[C@H](C[C@@H]1C4)O2 | 1 (≈ 2.27 µM) | 1 (≈ 2.27 µM) | 0.5 (≈ 1.13 µM) | 0.5 (≈ 1.13 µM) | 0.5 (≈ 1.13 µM) | 0.5 (≈ 1.13 µM) | 1 (≈ 2.27 µM) | 1 (≈ 2.27 µM) | 1 (≈ 2.27 µM) | 1 (≈ 2.27 µM) | 1 (≈ 2.27 µM) | 0.5 (≈ 1.13 µM) |
| C[C@]12C[C@]34C[C@@H]1C[C@H](O2)[C@H]3[C@](C)(CCC(=O)Nc1c(O)ccc(C(=O)O)c1O)C(=O)C[C@@H]4SC(=O)c1cc(F)cc(F)c1 |  | 2 (≈ 3.25 µM) | 1 (≈ 1.62 µM) | 1 (≈ 1.62 µM) | 2 (≈ 3.25 µM) | 2 (≈ 3.25 µM) | 2 (≈ 3.25 µM) | 1 (≈ 1.62 µM) | 2 (≈ 3.25 µM) | 2 (≈ 3.25 µM) | 2 (≈ 3.25 µM) | 2 (≈ 3.25 µM) |
| C[C@]12C[C@]34C[C@@H]1C[C@H](O2)[C@H]3[C@](C)(CCC(=O)Nc1c(O)ccc(C(=O)O)c1O)C(=O)C[C@@H]4SC(=O)Cc1ccc(F)cc1 | 4 (≈ 6.54 µM) | 2 (≈ 3.27 µM) | 2 (≈ 3.27 µM) | 1 (≈ 1.63 µM) | 2 (≈ 3.27 µM) | 1 (≈ 1.63 µM) | 2 (≈ 3.27 µM) | 2 (≈ 3.27 µM) | 4 (≈ 6.54 µM) | 2 (≈ 3.27 µM) | 2 (≈ 3.27 µM) | 2 (≈ 3.27 µM) |
| C[C@]12C[C@]34C[C@@H]1C[C@H](O2)[C@H]3[C@](C)(CCC(=O)Nc1c(O)ccc(C(=O)O)c1O)C(=O)C[C@@H]4SC(=O)c1ccccc1F | 2 (≈ 3.35 µM) | 1 (≈ 1.67 µM) | 1 (≈ 1.67 µM) | 1 (≈ 1.67 µM) | 1 (≈ 1.67 µM) | 1 (≈ 1.67 µM) | 2 (≈ 3.35 µM) | 1 (≈ 1.67 µM) | 2 (≈ 3.35 µM) | 1 (≈ 1.67 µM) | 1 (≈ 1.67 µM) | 1 (≈ 1.67 µM) |
| C[C@]12C[C@]34C[C@@H]1C[C@H](O2)[C@H]3[C@](C)(CCC(=O)Nc1c(O)ccc(C(=O)O)c1O)C(=O)C[C@@H]4SC(=O)c1ccc([N+](=O)[O-])cc1 | 8 (≈ 12.8 µM) | 1 (≈ 1.6 µM) | 1 (≈ 1.6 µM) | 1 (≈ 1.6 µM) | 1 (≈ 1.6 µM) | 1 (≈ 1.6 µM) | 2 (≈ 3.2 µM) | 1 (≈ 1.6 µM) | 2 (≈ 3.2 µM) | 1 (≈ 1.6 µM) | 1 (≈ 1.6 µM) | 1 (≈ 1.6 µM) |
| C[C@]12C[C@]34C[C@@H]1C[C@H](O2)[C@H]3[C@](C)(CCC(=O)Nc1c(O)ccc(C(=O)O)c1O)C(=O)C[C@@H]4SC(=O)c1cccc(C(F)(F)F)c1 | 2 (≈ 3.09 µM) | 2 (≈ 3.09 µM) | 1 (≈ 1.54 µM) | 1 (≈ 1.54 µM) | 1 (≈ 1.54 µM) | 0.5 (≈ 0.772 µM) | 1 (≈ 1.54 µM) | 1 (≈ 1.54 µM) | 2 (≈ 3.09 µM) | 1 (≈ 1.54 µM) | 1 (≈ 1.54 µM) | 1 (≈ 1.54 µM) |
| C[C@]12C[C@]34C[C@@H]1C[C@H](O2)[C@H]3[C@](C)(CCC(=O)Nc1c(O)ccc(C(=O)O)c1O)C(=O)C[C@@H]4SC(=O)c1ccc(F)cc1 | 2 (≈ 3.35 µM) | 1 (≈ 1.67 µM) | 1 (≈ 1.67 µM) | 1 (≈ 1.67 µM) | 1 (≈ 1.67 µM) | 1 (≈ 1.67 µM) | 2 (≈ 3.35 µM) | 1 (≈ 1.67 µM) | 1 (≈ 1.67 µM) | 2 (≈ 3.35 µM) | 1 (≈ 1.67 µM) | 1 (≈ 1.67 µM) |
| Cc1ccc(C(=O)S[C@H]2CC(=O)[C@@](C)(CCC(=O)Nc3c(O)ccc(C(=O)O)c3O)[C@@H]3[C@@H]4C[C@H]5C[C@]23C[C@]5(C)O4)cc1 | 2 (≈ 3.37 µM) | 1 (≈ 1.68 µM) | 1 (≈ 1.68 µM) | 1 (≈ 1.68 µM) | 1 (≈ 1.68 µM) | 1 (≈ 1.68 µM) | 2 (≈ 3.37 µM) | 1 (≈ 1.68 µM) | 2 (≈ 3.37 µM) | 1 (≈ 1.68 µM) | 1 (≈ 1.68 µM) | 1 (≈ 1.68 µM) |
| C[C@]12C[C@]34C[C@@H]1C[C@H](O2)[C@H]3[C@](C)(CCC(=O)Nc1c(O)ccc(C(=O)O)c1O)C(=O)C[C@@H]4SC(=O)c1cc(C(F)(F)F)cc(C(F)(F)F)c1 |  | 1 (≈ 1.4 µM) | 1 (≈ 1.4 µM) | 1 (≈ 1.4 µM) | 1 (≈ 1.4 µM) | 1 (≈ 1.4 µM) | 1 (≈ 1.4 µM) | 1 (≈ 1.4 µM) | 2 (≈ 2.79 µM) | 1 (≈ 1.4 µM) | 1 (≈ 1.4 µM) | 1 (≈ 1.4 µM) |
| C[C@]12C[C@]34C[C@@H]1C[C@H](O2)[C@H]3[C@](C)(CCC(=O)Nc1c(O)ccc(C(=O)O)c1O)C(=O)C[C@@H]4SC(=O)c1cccs1 | 1 (≈ 1.71 µM) | 2 (≈ 3.41 µM) | 1 (≈ 1.71 µM) | 1 (≈ 1.71 µM) | 1 (≈ 1.71 µM) | 1 (≈ 1.71 µM) | 2 (≈ 3.41 µM) | 2 (≈ 3.41 µM) | 8 (≈ 13.7 µM) | 2 (≈ 3.41 µM) | 1 (≈ 1.71 µM) | 1 (≈ 1.71 µM) |
